Measurements taken from ChEMBL document CHEMBL3351232, “Flemingins G-O, cytotoxic and antioxidant constituents of the leaves of Flemingia grahamiana” (J Nat Prod, 2014).

Experiments:
MCF7 = test: Cytotoxicity against human MCF7 cells after 48 hrs by PrestoBlue cell viability assay; type: functional, cell-based; conditions: MCF7, 48 h
How it was run: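 MCF-7 cells grown in DMEM with 10% FBS, 2 mM L-glutamine, penicillin and streptomycin, 37 °C, 5% CO2. Seeded for exponential growth, then after 24 h switched to medium containing compound or DMSO vehicle (0.1% or 1.0% v/v). Viability read by PrestoBlue fluorescence after 48 h, as % of vehicle control. Six replicates, at least three independent experiments, means ± SE.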

[1] = Antioxidant activity assessed as DPPH scavenging activity after 30 mins by spectrophotometry; type: physicochemical; conditions: 0.5 h; read-out: ED50 (the source's name)
How it was run: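 Samples prepared in double-distilled methanol at 320, 160, 80, 40, 20, 10, 5 and 2.5 μg/mL. 1.0 mL added to 2.0 mL of 76 μM DPPH in methanol, held 30 min at room temperature, remaining DPPH read at 517 nm. Control was methanol plus DPPH; quercetin served as positive control. EC50 (50% absorbance decrease) obtained from a plot of % scavenged versus initial concentration.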

[2] = Activity index, ratio of compound ED50 to quercetin ED50 for antioxidant activity assessed as DPPH scavenging activity after 30 mins by spectrophotometry

Structure (SMILES)	IC50 (MCF7) [µM]	EC50 [1] [µM]	Ratio ED50 [2]
C=C(C)C(O)CCC1(C)C=Cc2c(O)c(C(=O)/C=C/c3ccccc3O)cc(O)c2O1 (mixture of isomers)	> 236		
CC(C)=CCCC1(C)C=Cc2c(O)c(C(=O)/C=C/c3ccccc3O)cc(O)c2O1 (stereo not given)	8.9	4.4	1.8
CC(C)=CCCC1(C)C=Cc2c(O)c(C(=O)/C=C/c3c(O)cccc3O)cc(O)c2O1 (stereo not given)	> 237	7.8	3.1
CC(C)n1nc(C#Cc2ccncc2)c2c(N)ncnc21	5		
CC(C)=CCCC1(C)C=Cc2c(O)c(C(=O)/C=C/c3cc(O)ccc3O)cc(O)c2O1 (stereo not given)	7.6	5.9	2.4
Cc1cc(O)c2c(c1)C(=O)c1cc(O)cc(O)c1C2=O [EMODIN]	317		
C=C(C)C(O)CCC1(C)C=Cc2c(O)c(C(=O)/C=C/c3c(O)cccc3O)cc(O)c2O1 (stereo not given)		8.9	3.5
O=c1c(O)c(-c2ccc(O)c(O)c2)oc2cc(O)cc(O)c12 [QUERCETIN]		2.5	
CC(C)(O)/C=C/CC1(C)C=Cc2c(O)c(C(=O)/C=C/c3cc(O)ccc3O)cc(O)c2O1 (stereo not given)	> 228		
CC(C)(O)/C=C/CC1(C)C=Cc2c(O)c(C(=O)/C=C/c3ccccc3O)cc(O)c2O1 (stereo not given)	> 236		
C=C(C)C(O)CCC1(C)C=Cc2c(O)c(C(=O)/C=C/c3cc(O)ccc3O)cc(O)c2O1 (stereo not given)	221	8.3	3.3
